According to article PMC2989669 (Bioorganic & medicinal chemistry letters, 2010):
Blank lines part the entries; values can stand above or below the compound they belong to.

Experiments:
MIF-CD74 binding = target: T1, MIF-CD74 binding (Homo sapiens, UniProt P14174); test: MIF-CD74 binding assay; conditions: for IC50 or max % inhib CD74 (result in words): MIF-CD74 binding assay
T1 sequence (P14174 2-115 limits assumed): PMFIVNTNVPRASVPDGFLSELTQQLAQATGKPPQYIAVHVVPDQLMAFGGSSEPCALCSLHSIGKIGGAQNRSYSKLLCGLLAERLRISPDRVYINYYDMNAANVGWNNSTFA

human MIF = target: T2, human MIF (Homo sapiens, UniProt P14174); test: MIF tautomerase assay using 4-hydroxyphenylpyruvate; type: biochemical; conditions: for IC50 or max % inhib 4-HPP (result in words): tautomerase assay
T2 sequence (P14174 2-115 limits assumed): T1 sequence (P14174 2-115 limits assumed)
Outline: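 Recombinant human MIF; tautomerase activity measured with 4-hydroxyphenylpyruvate (4-HPP) as substrate. Test compounds were run from 1 nM to 1 mM. IC50 was reported. Where inhibition plateaued below 50%, the maximum percent inhibition was reported instead.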

MIF tautomerase = conditions: cited from earlier work
[1] = test system: MIF-dependent ERK1/2 phosphorylation; test: MIF-dependent ERK1/2 phosphorylation in human fibroblasts; type: cell-based; conditions: human primary fibroblasts, MIF […] trimer, compound 8 nM, 30 min

Structure (SMILES): Cc1cccc(Cn2cc(-c3ccc(O)cc3)nn2)c1 [3c]
- IC50 (MIF-CD74 binding): > 1000 µM

Structure (SMILES): COC(=O)CC1CC(c2ccc(O)cc2)=NO1 (stereo not shown) [compound 2]
- tautomerase inhibition (reported potency) (MIF tautomerase): 7 µM

Structure (SMILES): COC(=O)c1cccc(Cn2cc(-c3ccc(O)cc3)nn2)c1 [3h]
- IC50 (MIF-CD74 binding): ~1 µM
- IC50 (human MIF): ~1 µM

Structure (SMILES): Cc1ccccc1Cn1cc(-c2ccc(O)cc2)nn1 [3b]
- IC50 (MIF-CD74 binding): > 1000 µM

Structure (SMILES): COc1ccc(Cn2cc(-c3ccc(O)cc3)nn2)cc1 [3f]
- IC50 (MIF-CD74 binding): > 1000 µM

Structure (SMILES): COc1ccccc1Cn1cc(-c2ccc(O)cc2)nn1 [3d]
- IC50 or max % inhib CD74 (result in words) (MIF-CD74 binding): Agon
- IC50 or max % inhib 4-HPP (result in words) (human MIF): Agon
- effect on MIF-dependent ERK1/2 phosphorylation [1]: enhances ERK1/2 phosphorylation

Structure (SMILES): CCOC(=O)c1cc2ccc(O)cc2oc1=O [compound 1]
- tautomerase inhibition (reported potency) (MIF tautomerase): 7 µM

Structure (SMILES): Oc1ccc(-c2cn(Cc3ccccc3)nn2)cc1 [3a]
- IC50 (MIF-CD74 binding): > 1000 µM

Structure (SMILES): O=C(O)c1cccc(Cn2cc(-c3ccc(O)cc3)nn2)c1 [3i]
- IC50 (MIF-CD74 binding): > 1000 µM

Structure (SMILES): COc1cccc(Cn2cc(-c3ccc(O)cc3)nn2)c1OC [3g]
- IC50 (MIF-CD74 binding): ~1 µM
- IC50 (human MIF): ~1 µM
- effect on MIF-dependent ERK1/2 phosphorylation [1]: strongly inhibits

Continued, in another order:

- IC50 (MIF-CD74 binding): > 1000 µM
- IC50 (human MIF): > 1000 µM
Structure (SMILES): Oc1ccc(-n2cc(Cc3cccc(O)c3)nn2)cc1 [4d]

- IC50 (MIF-CD74 binding): > 1000 µM
Structure (SMILES): COc1cccc(Cc2cn(-c3ccc(O)cc3)nn2)c1OC [4i]

- IC50 or max % inhib CD74 (result in words) (MIF-CD74 binding): Agon
- IC50 or max % inhib 4-HPP (result in words) (human MIF): Agon
Structure (SMILES): Oc1ccc(-n2cc(-c3cncc4ccccc34)nn2)cc1 [5c]
- effect on MIF-dependent ERK1/2 phosphorylation [1]: enhances ERK1/2 phosphorylation

- IC50 (MIF-CD74 binding): > 1000 µM
Structure (SMILES): Oc1ccc(-n2cc(-c3cccc4ccccc34)nn2)cc1 [5b]

- IC50 or max % inhib CD74 (result in words) (MIF-CD74 binding): Agon
- IC50 or max % inhib 4-HPP (result in words) (human MIF): Agon
Structure (SMILES): Oc1ccc(-n2cc(-c3cccnc3)nn2)cc1 [5a]
- effect on MIF-dependent ERK1/2 phosphorylation [1]: enhances ERK1/2 phosphorylation
